ChEMBL document CHEMBL1155761, “Isolation and structure of five new cancer cell growth inhibitory bufadienolides from the Chinese traditional drug Ch'an Su” (J Nat Prod, 2001)
In brackets after ≈: the same amount, converted by molar mass.

Columns and labels:
Assay type in all cases: functional, cell-based
[1] = system: KB; experiment: Cytotoxicity against human KB cells after 72 hrs by MTT assay
Outline: (§1)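 Cells seeded per well in 0.2 mL culture medium: 2 × 10^4 cells for KB and HL-60, 5 × 10^3 cells for MH-60. Treated in triplicate with graded concentrations of test samples (5 µL added per well), then incubated 72 h at 37 °C in 5% CO2.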

[2] = system: HL-60; experiment: Cytotoxicity against human HL60 cells after 72 hrs by MTT assay; details: HL-60, 72 h; outline: as §1
[3] = system: MH60; experiment: Cytotoxicity against mouse MH60 cells after 72 hrs by MTT assay; details: MH60, 72 h; outline: as §1
[4] = system: BXPC-3; experiment: Cytotoxicity against human BxPC3 cells after 72 hrs by MTT assay; details: BXPC-3, 72 h
[5] = system: MCF7; experiment: Cytotoxicity against human MCF7 cells after 72 hrs by MTT assay; details: MCF7, 72 h
[6] = system: SF-268; experiment: Cytotoxicity against human SF268 cells after 72 hrs by MTT assay; details: SF-268, 72 h
[7] = system: NCI-H460; experiment: Cytotoxicity against human NCI-H460 cells after 72 hrs by MTT assay; details: NCI-H460, 72 h
[8] = system: KM-20L2; experiment: Cytotoxicity against human KM20L2 cells after 72 hrs by MTT assay; details: KM-20L2, 72 h
[9] = system: DU-145; experiment: Cytotoxicity against human DU145 cells after 72 hrs by MTT assay; details: DU-145, 72 h

Structure (SMILES)	IC50 [1] [µg/mL]	IC50 [2] [µg/mL]	IC50 [3] [µg/mL]	IC50 [4] [µg/mL]	IC50 [5] [µg/mL]	IC50 [6] [µg/mL]	IC50 [7] [µg/mL]	IC50 [8] [µg/mL]	IC50 [9] [µg/mL]
CC(=O)O[C@H]1[C@H]2O[C@]23[C@@H]2CC[C@@H]4C[C@@H](O)CC[C@]4(C)[C@H]2CC[C@]3(C)[C@H]1c1ccc(=O)oc1 [CINOBUFAGIN]	0.21 (≈ 0.475 µM)	< 0.01	> 25	–	–	–	–	–	–
CC(=O)O[C@H]1[C@H]2O[C@]23[C@@H]2CC[C@]4(O)C[C@@H](O)CC[C@]4(C)[C@H]2CC[C@]3(C)[C@H]1c1ccc(=O)oc1 [CINOBUFOTALIN]	0.37 (≈ 0.807 µM)	0.047 (≈ 0.102 µM)	> 25	–	–	–	–	–	–
C[C@]12CC[C@H]3[C@@H](CC[C@@H]4C[C@@H](O)CC[C@@]43C=O)[C@@]1(O)CC[C@@H]2c1ccc(=O)oc1	–	< 0.01	> 25	0.014 (≈ 0.035 µM)	0.0072 (≈ 0.018 µM)	0.0047 (≈ 0.0117 µM)	0.018 (≈ 0.0449 µM)	0.0082 (≈ 0.0205 µM)	0.0046 (≈ 0.0115 µM)
C[C@]12CC[C@H](O)C[C@H]1CC[C@@H]1[C@@H]2CC[C@]2(C)[C@@H](c3ccc(=O)oc3)C[C@H]3O[C@]132 [BUFOGENIN]	1.3 (≈ 3.38 µM)	0.5 (≈ 1.3 µM)	10 (≈ 26 µM)	–	–	–	–	–	–
C[C@]12CC[C@H](O)C[C@H]1CC[C@@H]1[C@@H]2CC[C@]2(C)[C@@H](c3ccc(=O)oc3)CC[C@]12O [BUFALIN]	0.67 (≈ 1.73 µM)	< 0.01	> 25	–	–	–	–	–	–
C[C@]12CC[C@H]3[C@@H](CC[C@@H]4C[C@@H](O)CC[C@@]43CO)[C@]13O[C@@H]3[C@H](O)[C@@H]2c1ccc(=O)oc1	3.9 (≈ 9.36 µM)	0.49 (≈ 1.18 µM)	> 25	–	–	–	–	–	–
CC(=O)O[C@H]1C[C@]2(O)[C@@H]3CC[C@]4(O)C[C@@H](O)CC[C@]4(C)[C@H]3CC[C@]2(C)[C@H]1c1ccc(=O)oc1	0.2 (≈ 0.434 µM)	< 0.01	> 25	0.11 (≈ 0.239 µM)	0.046 (≈ 0.0999 µM)	0.033 (≈ 0.0717 µM)	0.048 (≈ 0.104 µM)	0.034 (≈ 0.0738 µM)	0.024 (≈ 0.0521 µM)
C[C@]12CC[C@H](O)C[C@H]1CC[C@@H]1[C@@H]2C[C@@H](O)[C@]2(C)[C@@H](c3ccc(=O)oc3)C[C@H]3O[C@]132	0.97 (≈ 2.42 µM)	0.045 (≈ 0.112 µM)	> 25	0.12 (≈ 0.3 µM)	0.066 (≈ 0.165 µM)	0.046 (≈ 0.115 µM)	0.017 (≈ 0.0424 µM)	0.012 (≈ 0.03 µM)	0.041 (≈ 0.102 µM)
C[C@]12CC[C@H]3[C@@H](CC[C@@H]4C[C@@H](O)CC[C@@]43CO)[C@]13O[C@@H]3C[C@@H]2c1ccc(=O)oc1	1.2 (≈ 3 µM)	0.48 (≈ 1.2 µM)	> 25	0.63 (≈ 1.57 µM)	0.33 (≈ 0.824 µM)	0.25 (≈ 0.624 µM)	0.44 (≈ 1.1 µM)	0.45 (≈ 1.12 µM)	0.38 (≈ 0.949 µM)
C[C@]12CC[C@H](O)C[C@H]1CC[C@@H]1[C@@H]2[C@H](O)C[C@]2(C)[C@@H](c3ccc(=O)oc3)CC[C@]12O [GAMABUFOTALIN]	0.75 (≈ 1.86 µM)	0.014 (≈ 0.0348 µM)	> 25	–	–	–	–	–	–
CC(=O)O[C@H]1[C@H]2O[C@]23[C@@H]2C[C@H](O)[C@@H]4C[C@@H](O)CC[C@]4(C)[C@H]2CC[C@]3(C)[C@H]1c1ccc(=O)oc1	0.87 (≈ 1.9 µM)	0.038 (≈ 0.0829 µM)	> 25	0.46 (≈ 1 µM)	0.36 (≈ 0.785 µM)	0.32 (≈ 0.698 µM)	0.74 (≈ 1.61 µM)	0.28 (≈ 0.611 µM)	0.21 (≈ 0.458 µM)
C[C@]12CC[C@H](O)C[C@@]1(O)CC[C@@H]1[C@@H]2CC[C@]2(C)[C@@H](c3ccc(=O)oc3)[C@@H](O)[C@H]3O[C@]132 [DESACETYLCINOBUFOTALIN]	10 (≈ 24 µM)	4.3 (≈ 10.3 µM)	> 25	–	–	–	–	–	–
CC(=O)O[C@H]1[C@H]2O[C@]23[C@@H]2CC[C@@H]4C[C@@H](O)CC[C@]4(C)[C@H]2C[C@@H](O)[C@]3(C)[C@H]1c1ccc(=O)oc1	0.79 (≈ 1.72 µM)	< 0.01	> 25	–	–	–	–	–	–
CC(=O)O[C@H]1C[C@]2(O)[C@@H]3CC[C@@H]4C[C@@H](O)CC[C@]4(C)[C@H]3CC[C@]2(C)[C@H]1c1ccc(=O)oc1 [BUFOTALIN]	0.19 (≈ 0.427 µM)	< 0.01	> 25	–	–	–	–	–	–
C[C@]12CC[C@H](O)C[C@H]1CC[C@@H]1[C@@H]2CC[C@]2(C)[C@@H](c3ccc(=O)oc3)[C@@H](O)C[C@]12O [DESACETYLBUFOTALIN]	0.79 (≈ 1.96 µM)	0.025 (≈ 0.0621 µM)	> 25	–	–	–	–	–	–
C[C@]12CC[C@H](OC=O)C[C@H]1CC[C@@H]1[C@@H]2CC[C@]2(C)[C@@H](c3ccc(=O)oc3)C[C@H]3O[C@]132	3.4 (≈ 8.24 µM)	1 (≈ 2.42 µM)	8.1 (≈ 19.6 µM)	1.6 (≈ 3.88 µM)	0.6 (≈ 1.45 µM)	0.38 (≈ 0.921 µM)	0.53 (≈ 1.28 µM)	0.54 (≈ 1.31 µM)	0.42 (≈ 1.02 µM)
C[C@]12CC[C@H](O)C[C@H]1CC[C@@H]1[C@@H]2CC[C@]2(C)[C@@H](c3ccc(=O)oc3)[C@@H](O)[C@H]3O[C@]132 [DESACETYLCINOBUFAGIN]	0.44 (≈ 1.1 µM)	1 (≈ 2.5 µM)	> 25	–	–	–	–	–	–
C[C@]12[C@H](CC[C@@H]3[C@@H]1CC[C@]1(C)[C@@H](c4ccc(=O)oc4)CC[C@]31O)C[C@@H](O)C[C@H]2O	0.19 (≈ 0.472 µM)	< 0.01	> 25	0.024 (≈ 0.0596 µM)	0.012 (≈ 0.0298 µM)	0.0044 (≈ 0.0109 µM)	0.014 (≈ 0.0348 µM)	0.011 (≈ 0.0273 µM)	0.005 (≈ 0.0124 µM)
C[C@]12CC[C@H]3[C@@H](CC[C@@H]4C[C@@H](O)CC[C@@]43C=O)[C@]13OC3[C@H](O)[C@@H]2c1ccc(=O)oc1 (some centres not stated)	0.65 (≈ 1.57 µM)	3 (≈ 7.24 µM)	> 25	> 1	> 1	> 1	> 1	> 1	> 1
C[C@]12CC[C@H](O)C[C@@]1(O)CC[C@@H]1[C@@H]2CC[C@]2(C)[C@@H](c3ccc(=O)oc3)CC[C@]12O [TELOCINOBUFAGIN]	1.3 (≈ 3.23 µM)	< 0.01	> 25	–	–	–	–	–	–
